Measured values taken from PMC10786240 (Antiviral research, 2019).
“Also recorded” adds a separate entry of the source.

Experiments:
[1] = system: OSBP localization in HCT-116 cells; assay: immunofluorescence imaging of endogenous OSBP localization; type: cell-based; details: for OSBP cellular localization: 24 h, OSW-1 1 nM, 25-OHC, ITZ, TTP, THEV 10,000 nM, Golgi marker TGN46; for OSBP cellular localization on co-administration with OSW-1: 24 h, 10,000 nM compound with 1 nM OSW-1
OSBP levels in cells = details: cited from earlier work
[2] = system: OSBP levels in HCT-116 and HEK293 cells; assay: OSBP expression in cells upon 24 h compound treatment; type: cell-based, human; details: for effect of co-administration on OSW-1-induced reduction of OSBP levels: 10,000 nM compound with 1 nM OSW-1, HEK293 and HCT116; for effect on OSBP cellular levels: OSW-1 1 nM, Taxol 10 nM, ITZ, THEV, TTP 10,000 nM, HEK293 and HCT-116
Procedure, shortened: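 HCT-116 (McCoy's 5A, 10% serum, 1% penicillin-streptomycin) or HEK293 cells seeded 5×10^5 per well, 20 h at 37 °C. Compound diluted from stock in complete medium, alone or with 1 nM OSW-1 co-treatment, for 24 h; DMSO vehicle control. Lysates immunoblotted for OSBP (A-5 antibody), β-actin as loading reference. Bands averaged over independent experiments.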

HeLa cells = assay: 48 h cytotoxicity assay; type: cell-based; details: for effect of co-administration on antiproliferative OSW-1 activity, HeLa: 48 h, compound at 10,000 nM with OSW-1
human OSBP [3] = target: T1, human OSBP (Homo sapiens, UniProt P22059); assay: 96-well [3H]-25-OHC competitive binding assay, OSBP; details: compound at 10,000 nM; 20 nM 3H-25-OHC
T1 sequence (P22059 1-807): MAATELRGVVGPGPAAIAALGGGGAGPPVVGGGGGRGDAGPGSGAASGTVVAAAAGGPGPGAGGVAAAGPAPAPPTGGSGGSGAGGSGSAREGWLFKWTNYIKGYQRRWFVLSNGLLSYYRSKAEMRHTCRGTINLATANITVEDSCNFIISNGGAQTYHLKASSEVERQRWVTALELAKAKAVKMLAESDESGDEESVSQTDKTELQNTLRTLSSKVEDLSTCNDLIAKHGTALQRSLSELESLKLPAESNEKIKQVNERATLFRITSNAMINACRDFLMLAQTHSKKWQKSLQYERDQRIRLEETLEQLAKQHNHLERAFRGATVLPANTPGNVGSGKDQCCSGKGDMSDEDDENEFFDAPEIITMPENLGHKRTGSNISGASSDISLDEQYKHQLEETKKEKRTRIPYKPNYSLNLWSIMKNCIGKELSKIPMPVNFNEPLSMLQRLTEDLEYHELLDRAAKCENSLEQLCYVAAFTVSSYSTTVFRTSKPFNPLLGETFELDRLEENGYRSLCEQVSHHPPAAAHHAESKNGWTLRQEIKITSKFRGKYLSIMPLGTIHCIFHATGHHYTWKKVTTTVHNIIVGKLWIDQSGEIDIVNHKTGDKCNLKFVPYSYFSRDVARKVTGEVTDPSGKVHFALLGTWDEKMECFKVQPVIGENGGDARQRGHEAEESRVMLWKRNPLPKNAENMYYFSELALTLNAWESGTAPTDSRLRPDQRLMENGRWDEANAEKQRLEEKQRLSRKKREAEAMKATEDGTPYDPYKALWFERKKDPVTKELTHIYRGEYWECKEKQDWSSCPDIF

immortalized cell lines = assay: 48 h assay for cell metabolic activity; type: cell-based; details: at <10,000 nM concentrations, Fig. 4B, Supp. Fig. 1
full-length GFP-OSBP = details: read-out: KD for full-length GFP-OSBP; microscale thermophoresis; cited from earlier work
OSBP C-terminal ORD = details: OSBP proteolyzed fragments; cited from earlier work
HCT-116 cells = assay: Trypan Blue cell viability assay; type: cell-based; details: for effect on cell population (cell counting after Trypan blue staining): 24 h, OSW-1 1 nM, ITZ, THEV, TTP 10,000 nM, each alone
human ORP4 [4] = target: T2, human ORP4 (Homo sapiens, UniProt Q969R2); assay: 96-well [3H]-25-OHC competitive binding assay, ORP4; details: compound at 10,000 nM; 20 nM 3H-25-OHC
T2 sequence (Q969R2 1-916): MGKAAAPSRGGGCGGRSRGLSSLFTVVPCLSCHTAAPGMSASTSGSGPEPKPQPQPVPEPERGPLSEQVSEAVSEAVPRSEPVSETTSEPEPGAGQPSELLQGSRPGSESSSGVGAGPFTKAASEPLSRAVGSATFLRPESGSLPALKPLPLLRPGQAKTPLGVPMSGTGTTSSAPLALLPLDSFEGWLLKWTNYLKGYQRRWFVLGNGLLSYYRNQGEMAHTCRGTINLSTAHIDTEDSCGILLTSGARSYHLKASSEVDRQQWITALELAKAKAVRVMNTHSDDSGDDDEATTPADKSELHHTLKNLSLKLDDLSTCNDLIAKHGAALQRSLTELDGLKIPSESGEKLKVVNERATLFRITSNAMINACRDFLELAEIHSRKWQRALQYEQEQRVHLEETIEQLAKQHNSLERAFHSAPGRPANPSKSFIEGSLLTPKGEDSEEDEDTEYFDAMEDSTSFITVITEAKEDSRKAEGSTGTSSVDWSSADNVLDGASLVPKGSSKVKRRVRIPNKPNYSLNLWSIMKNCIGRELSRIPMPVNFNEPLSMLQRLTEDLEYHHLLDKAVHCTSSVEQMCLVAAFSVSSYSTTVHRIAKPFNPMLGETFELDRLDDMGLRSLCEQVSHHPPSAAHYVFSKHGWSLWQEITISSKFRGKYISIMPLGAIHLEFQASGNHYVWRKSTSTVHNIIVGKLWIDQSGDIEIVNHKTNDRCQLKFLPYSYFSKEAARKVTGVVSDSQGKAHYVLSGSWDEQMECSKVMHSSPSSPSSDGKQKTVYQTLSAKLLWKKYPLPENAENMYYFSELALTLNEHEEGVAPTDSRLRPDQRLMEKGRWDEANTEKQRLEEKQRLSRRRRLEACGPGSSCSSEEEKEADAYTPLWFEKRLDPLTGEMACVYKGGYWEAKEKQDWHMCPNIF
Procedure, shortened: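 Inhibition of 20 nM [3H]-25-OHC binding to human ORP4 overexpressed in […] cell lysate, run in 96-well competitive format; […].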

[5] = system: N-terminal OSBP FFAT domain with VAP-A; details: BiMC assay; cited from earlier work
human ORP4 [6] = target: T2, human ORP4; details: cited from earlier work
[7] = system: OSBP levels in HeLa cells; assay: OSBP levels in HeLa cells after 6 h treatment and 24 h compound-free recovery; type: cell-based, human; details: 6 h OSW-1 (10 nM) treatment, 24 h recovery, just prior to viral infection
Procedure, shortened: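 HeLa cells exposed 6 h to compound in complete medium, washed three times, then held 24 h in compound-free complete medium. OSBP read by Western blot (A-5 antibody, β-actin reference) at the time point corresponding to viral inoculation in washout antiviral runs.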

HEK293 cells = assay: 48 h cytotoxicity assay; type: cell-based; details: read-out: growth inhibition 50% (GI50), HEK293 cells; 48 h treatment
[8] = system: Coxsackievirus A9 (strain CoxA9–01); details: HeLa; 1 nM OSW-1; infection 24 h after treatment ended; cited from earlier work
[9] = system: Echovirus 2 (strain Echo2–01); details: HeLa; 1 nM OSW-1; infection 24 h after treatment ended; cited from earlier work
cells = details: 6 h OSW-1 treatment of cells; cited from earlier work
human OSBP [10] = target: T1, human OSBP; details: cited from earlier work

Row | Structure (SMILES) | OSBP cellular localization [1] | effect on OSBP levels in cells (OSBP levels in cells) | OSBP cellular localization on co-administration with OSW-1 [1] | effect of co-administration on OSW-1-induced reduction of OSBP levels [2] | effect on OSBP cellular levels [2] | effect of co-administration on antiproliferative OSW-1 activity, HeLa (HeLa cells) | antiproliferative activity (immortalized cell lines) | effect on cell population (cell counting after Trypan blue staining) (HCT-116 cells) | also measured
1 | C[C@H](CCCC(C)(C)O)[C@H]1CC[C@H]2[C@@H]3CC=C4C[C@@H](O)CC[C@]4(C)[C@H]3CC[C@]12C [25-OHC, 25-hydroxycholesterol] | strongly colocalizes OSBP with the Golgi marker in a small area | does not reduce OSBP levels in cells; also recorded: do not reduce OSBP levels | – | – | – | – | – | – | –
2 | CCC(C)n1ncn(-c2ccc(N3CCN(c4ccc(OCC5COC(Cn6cncn6)(c6ccc(Cl)cc6Cl)O5)cc4)CC3)cc2)c1=O (stereo not shown) [ITZ, itraconazole] | causes OSBP to adopt a more punctate pattern closely associated with the Golgi marker | – | produces a tight localization of OSBP with a stronger signal than OSW-1 alone | partially blocks the reduction of OSBP levels | do not reduce OSBP levels | does not significantly affect the antiproliferative OSW-1 activity | no antiproliferative activity | 15–20% | inhibition of 25-OHC binding to OSBP (human OSBP [3]): no 25-OHC inhibition binding; Kd (full-length GFP-OSBP): ~430 nM; effect on ORD lipid transfer activity (OSBP C-terminal ORD): blocked the ORD transfer activity of both sterols and PI4P; inhibition of 25-OHC binding to ORP4 (human ORP4 [4]): no 25-OHC inhibition binding; inhibition of OSBP FFAT domain interaction with VAP-A [5]: Neither ITZ (3) or TTP (5) substantially inhibited
3 | COc1ccc(C(=O)O[C@H]2[C@H](O[C@@H]3[C@@H](OC(C)=O)[C@H](O[C@H]4C[C@H]5[C@@H]6CC=C7C[C@@H](O)CC[C@]7(C)[C@H]6CC[C@]5(C)[C@@]4(O)[C@H](C)C(=O)CCC(C)C)OC[C@@H]3O)OC[C@@H](O)[C@@H]2O)cc1 [OSW-1] | remaining OSBP is tightly grouped around one location | – | – | – | pronounced reduction of OSBP cellular levels | – | – | 15–20% | Ki, competitive inhibition of 25-OHC binding to ORP4 (human ORP4 [6]): low nanomolar; reduction of cellular OSBP levels [7]: > 90%; GI50 (HEK293 cells): 0.22 nM; prophylactic antiviral protection, Cosackievirus 9a [8]: conferred significant antiviral protection; prophylactic antiviral protection, Echovirus 2 [9]: conferred significant antiviral protection; GI50 (HeLa cells; read-out: growth inhibition 50% (GI50), HeLa cells, 48 h treatment): 0.33 nM; duration of repression of OSBP levels after compound treatment is stopped (OSBP levels in cells; 1 nM OSW-1 for 6 h, then compound removed): 72 h; reduction of OSBP levels in cells (OSBP levels in cells; short duration (1–6 h), non-cytotoxic dose): > 90%; cytotoxicity of 6 h treatment (cells): not cytotoxic nor anti-proliferative; Ki, competitive inhibition of 25-OHC binding to OSBP (human OSBP [10]): low nanomolar
4 | CC1(C)C[C@H]2[C@@H]3CC=C4C[C@@H](OC5CCCCO5)CC[C@]4(C)[C@H]3CC[C@]2(C)[C@H]1O (stereo partly shown) [THEV] | induces OSBP localization to confined area tightly packed with the Golgi marker | – | produces cellular localization effects with elements of both OSW-1 and THEV treatment alone | partially blocks the reduction of OSBP levels | do not reduce OSBP levels | does not significantly affect the antiproliferative OSW-1 activity | no antiproliferative activity | does not affect the cell population | effect of co-administration with OSW-1 on cell population (Trypan blue) (HCT-116 cells; 24 h, 10,000 nM compound with 1 nM OSW-1): rescues cell population numbers
5 | CC(=O)O[C@H]1C(=O)[C@@]2(C)[C@H]([C@H](OC(=O)c3ccccc3)[C@]3(O)C[C@H](OC(=O)[C@H](O)[C@@H](NC(=O)c4ccccc4)c4ccccc4)C(C)=C1C3(C)C)[C@]1(OC(C)=O)CO[C@@H]1C[C@@H]2O [Taxol] | – | – | – | – | OSBP levels are not reduced | – | – | – | –
6 | CC(C)=CCC/C(C)=C/Cc1c(O)cc(/C=C/c2cc(O)c3c(c2)C[C@@H]2C(C)(C)[C@H](O)[C@H](O)C[C@@]2(C)O3)cc1O [schweinfurthin A] | – | do not reduce OSBP levels | – | – | – | – | – | – | –
